Source: ChEMBL document CHEMBL1153079, “Synthesis and biological evaluation of 3',4',5'-trimethoxychalcone analogues as inhibitors of nitric oxide production and tumor cell proliferation” (Bioorg Med Chem, 2009)

Experiments:
Format in all cases: functional, cell-based
[1] = system: COLO 205; assay: Growth inhibition of human COLO205 cells after 48 hrs by MTT assay; settings: COLO 205, 48 h
In short: (§1)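 Cells were from ATCC and grown in RPMI-1640 with 10% fetal calf serum, antibiotics and L-glutamine. Growth was read by MTT after continuous compound exposure, against a DMSO vehicle control, up to a maximum of 100 µM. IC50 came from sigmoidal variable-slope dose–response curves. Triplicates were run in three independent experiments, reported as mean ± SD.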

[2] = system: Peritoneal macrophage cell; assay: Inhibition of nitric oxide production in LPS/IFN-gamma-stimulated BALB/c mouse peritoneal macrophages by Griess method
In short: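 Murine peritoneal macrophages were stimulated with LPS (E. coli 055:B5) plus recombinant IFN-γ, and NO in the medium was measured with Griess reagent. Cell viability under the same conditions was checked by MTT. IC50 came from sigmoidal variable-slope dose–response curves. Triplicates were repeated three times (n = 9), reported as mean ± SD.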

[3] = system: HepG2; assay: Growth inhibition of human HepG2 cells after 48 hrs by MTT assay; settings: HepG2, 48 h; in short: as §1

Row | Structure (SMILES) | IC50 [1] | IC50 [3] | IC50 [2]
1 | COc1cc(C(=O)/C=C/c2ccc(C=O)cc2)cc(OC)c1OC | 68.8 µM | > 100 µM | > 50 µM
2 | COc1cc(C(=O)/C=C/c2ccccc2C=O)cc(OC)c1OC | 88 µM | > 100 µM | 27 µM
3 | COc1cc(/C=C/C(=O)c2cc(OC)c(OC)c(OC)c2)ccc1O | > 100 µM | > 100 µM | 0.3 µM
4 | COc1ccc(/C=C/C(=O)c2cc(OC)c(OC)c(OC)c2)cc1 | 46.4 µM | 49.5 µM | 7.6 µM
5 | COc1ccc(/C=C/C(=O)c2cc(OC)c(OC)c(OC)c2)cc1OC | > 100 µM | 20.3 µM | 4.5 µM
6 | COc1cc(C(=O)/C=C/c2cc(O)ccc2O)cc(OC)c1OC | > 100 µM | > 100 µM | > 50 µM
7 | COc1cc(C(=O)/C=C/c2cc([N+](=O)[O-])ccc2O)cc(OC)c1OC | 76 µM | > 100 µM | 4.4 µM
8 | COc1cc(C(=O)/C=C/c2ccc(N(C)C)cc2)cc(OC)c1OC | 75 µM | 30 µM | 27 µM
9 | COc1cc(C(=O)/C=C/c2cccc(O)c2)cc(OC)c1OC | 49 µM | 94 µM | 13.5 µM
10 | COc1ccc(/C=C/C(=O)c2cc(OC)c(OC)c(OC)c2)c(OC)c1 | 82.5 µM | > 100 µM | > 50 µM

These reach a lower IC50 [1]. Values come first.

Row | IC50 [1] | IC50 [3] | Structure (SMILES) | IC50 [2]
11 | 19.8 µM | 14.9 µM | COc1cc(C(=O)/C=C/c2ccc(O)c(O)c2)cc(OC)c1OC | 1.5 µM
12 | 11.2 µM | 10.6 µM | COc1ccc(/C=C/C(=O)c2cc(OC)c(OC)c(OC)c2)cc1O | 1.3 µM
13 | 13 µM | 13.5 µM | COc1cccc(/C=C/C(=O)c2cc(OC)c(OC)c(OC)c2)c1O | 3 µM
14 | 22.5 µM | > 100 µM | COc1cc(C(=O)/C=C/c2cccc(C=O)c2)cc(OC)c1OC | > 50 µM
15 | 19.2 µM | 19.6 µM | COc1cc(/C=C/C(=O)c2cc(OC)c(OC)c(OC)c2)cc(OC)c1OC | 2.8 µM
16 | 18.6 µM | 16.1 µM | COc1cc(OC)c(OC)cc1/C=C/C(=O)c1cc(OC)c(OC)c(OC)c1 | 4.6 µM
17 | 22.5 µM | 80 µM | COc1cc(C(=O)/C=C/c2ccc(Br)cc2)cc(OC)c1OC | 20 µM
18 | 43 µM | > 100 µM | COc1cc(C(=O)/C=C/c2ccc([N+](=O)[O-])cc2)cc(OC)c1OC | 30 µM
19 | 41.5 µM | 52 µM | COc1cc(C(=O)/C=C/c2ccc(C)cc2)cc(OC)c1OC | 4.5 µM
20 | 2.2 µM | 1.8 µM | COc1cccc(/C=C/C(=O)c2cc(OC)c(OC)c(OC)c2)c1 | 0.3 µM
21 | 25.7 µM | 22 µM | COc1cc(C(=O)/C=C/c2ccc(F)cc2)cc(OC)c1OC | 17.6 µM
22 | 13.2 µM | 11.5 µM | COc1cccc(/C=C/C(=O)c2cc(OC)c(OC)c(OC)c2)c1OC | 2.4 µM
23 | 29.7 µM | 16 µM | COc1cc(C(=O)/C=C/c2ccc(O)cc2)cc(OC)c1OC | 5 µM
